The values below come from ChEMBL document CHEMBL1137696, “Preparation and in vitro evaluation of benzylsulfanyl benzoxazole derivatives as potential antituberculosis agents” (2009).

Common to all, as to format: functional
The subject of assay [1] is Mycobacterium tuberculosis. Kind of assay: Antimycobacterial activity against Mycobacterium tuberculosis CNCTC My 331/88 after 14 days by micromethod. As to conditions: CNCTC My 331/88, 336 h. A digest of the protocol:
(§1)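 MIC by micromethod in Šula semisynthetic medium. Compounds added as DMSO solutions at 1000, 500, 250, 125, 62, 32, 16, 8, 4 and 2 µmol/L. Incubated at 37 °C and read at 14 and 21 days. MIC taken as the lowest concentration that inhibited mycobacterial growth, expressed in µmol/L. INH run as standard. Strains from CNCTC.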

The subject of assay [2] is Mycobacterium tuberculosis. Kind of assay: Antimycobacterial activity against Mycobacterium tuberculosis CNCTC My 331/88 after 21 days by micromethod. As to conditions: CNCTC My 331/88, 504 h. A digest of the protocol:
as §1

Assay [3] relates to Mycobacterium kansasii. Kind of assay: Antimycobacterial activity against Mycobacterium kansasii CNCTC My 235/80 after 7 days by micromethod. The conditions noted are these: CNCTC My 235/80, 168 h. Summed up: (§2)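 Micromethod MIC in Šula semisynthetic medium, with compounds added as DMSO solutions at 1000, 500, 250, 125, 62, 32, 16, 8, 4 and 2 µmol/L. Cultures were incubated at 37 °C, and M. kansasii was read at 7, 14 and 21 days. MIC is the lowest concentration at which mycobacterial growth was inhibited. INH served as standard. Strain 6509/96 was a clinical isolate.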

For assay [4], the system named is Mycobacterium kansasii. Nature of the assay: Antimycobacterial activity against Mycobacterium kansasii CNCTC My 235/80 after 14 days by micromethod. As to conditions: CNCTC My 235/80, 336 h. A digest of the protocol: as §2
For assay [5], the system named is Mycobacterium kansasii. Nature of the assay: Antimycobacterial activity against Mycobacterium kansasii CNCTC My 235/80 after 21 days by micromethod. The conditions noted are these: CNCTC My 235/80, 504 h. Summed up: as §2
Assay [6] deals with Mycobacterium kansasii. Kind of assay: Antimycobacterial activity against Mycobacterium kansasii 6509/96 after 7 days by micromethod. As to conditions: 6509/96, 168 h. Summed up:
as §2

Assay [7] deals with Mycobacterium kansasii. Kind of assay: Antimycobacterial activity against Mycobacterium kansasii 6509/96 after 14 days by micromethod. As to conditions: 6509/96, 336 h. Summed up: as §2
Assay [8] concerns Mycobacterium kansasii. Nature of the assay: Antimycobacterial activity against Mycobacterium kansasii 6509/96 after 21 days by micromethod. As to conditions: 6509/96, 504 h. A digest of the protocol: as §2
Assay [9] relates to Mycobacterium avium. Kind of assay: Antimycobacterial activity against Mycobacterium avium CNCTC My 330/88 after 14 days by micromethod. The conditions noted are these: CNCTC My 330/88, 336 h. Summed up: as §1
Assay [10] has as its system Mycobacterium avium. Kind of assay: Antimycobacterial activity against Mycobacterium avium CNCTC My 330/88 after 21 days by micromethod. The conditions noted are these: CNCTC My 330/88, 504 h. A digest of the protocol:
as §1

Converted amounts (≈) assume the structure as drawn.

In the case of `Brc1ccc(CSc2nc3ccccc3o2)cc1`, the minimum inhibitory concentration (MIC) in assay [1] is more than 62 µM; in assay [2] it was more than 125 µM; in assay [3] it was 32 µM (≈ 10.2 µg/mL); in assay [4], 62 µM (≈ 19.9 µg/mL); in assay [5] it was more than 62 µM; in [6] it was 32 µM (≈ 10.2 µg/mL). The MIC came out at 62 µM (≈ 19.9 µg/mL) in [7], 125 µM (≈ 40 µg/mL) in assay [8], 32 µM (≈ 10.2 µg/mL) in assay [9] and 62 µM (≈ 19.9 µg/mL) in [10].
`Fc1ccccc1CSc1nc2ccccc2o1`: the minimum inhibitory concentration (MIC) was 125 µM (≈ 32.4 µg/mL) in assay [1]; 250 µM (≈ 64.8 µg/mL) in [2]; 32 µM (≈ 8.3 µg/mL) in assay [3]; 32 µM (≈ 8.3 µg/mL) in assay [4]; 62 µM (≈ 16.1 µg/mL) in assay [5]; 32 µM (≈ 8.3 µg/mL) in [6]. In addition, the minimal inhibitory concentration (MIC) was 32 µM (≈ 8.3 µg/mL) in assay [7], 62 µM (≈ 16.1 µg/mL) in assay [8], 62 µM (≈ 16.1 µg/mL) in assay [9] and 62 µM (≈ 16.1 µg/mL) in assay [10].
Consider `c1ccc(CSc2nc3ccccc3o2)cc1`, for which the MIC was found to be 250 µM (≈ 60.3 µg/mL) in assay [1]; 500 µM (≈ 121 µg/mL) in assay [2]; 125 µM (≈ 30.2 µg/mL) in assay [3]; 250 µM (≈ 60.3 µg/mL) in [4]; 250 µM (≈ 60.3 µg/mL) in assay [5]; 32 µM (≈ 7.72 µg/mL) in [6]. Further, the minimum inhibitory concentration (MIC) in assay [7] came to 125 µM (≈ 30.2 µg/mL); in assay [8], 250 µM (≈ 60.3 µg/mL); in [9], 62 µM (≈ 15 µg/mL); in assay [10] it was 125 µM (≈ 30.2 µg/mL).
As for `N#Cc1ccc(CSc2nc3ccccc3o2)cc1`, the MIC in assay [1] was more than 62 µM; in [2], more than 62 µM; in assay [3] it was 32 µM (≈ 8.52 µg/mL); in assay [4], 32 µM (≈ 8.52 µg/mL); in assay [5], more than 32 µM; in assay [6] it was 16 µM (≈ 4.26 µg/mL). The MIC is 32 µM (≈ 8.52 µg/mL) in [7], more than 32 µM in assay [8], 62 µM (≈ 16.5 µg/mL) in assay [9] and 62 µM (≈ 16.5 µg/mL) in assay [10].
As for `O=[N+]([O-])c1cccc(CSc2nc3ccccc3o2)c1`, the minimal inhibitory concentration (MIC) is more than 62 µM in [1]; 125 µM (≈ 35.8 µg/mL) in [2]; 32 µM (≈ 9.16 µg/mL) in [3]; more than 32 µM in assay [4]; more than 32 µM in assay [5]; 32 µM (≈ 9.16 µg/mL) in [6]. Moreover, the minimum inhibitory concentration (MIC) was 32 µM (≈ 9.16 µg/mL) in assay [7], more than 32 µM in [8], more than 32 µM in assay [9] and more than 62 µM in [10].
Turning to `FC(F)(F)c1cc(CSc2nc3ccccc3o2)cc(C(F)(F)F)c1`, the MIC in [1] was determined as 62 µM (≈ 23.4 µg/mL); in assay [2], 125 µM (≈ 47.2 µg/mL); in assay [3] it was 62 µM (≈ 23.4 µg/mL); in assay [4], 62 µM (≈ 23.4 µg/mL); in assay [5] it was 125 µM (≈ 47.2 µg/mL); in [6] it was 32 µM (≈ 12.1 µg/mL). For the same molecule, the minimal inhibitory concentration (MIC) in assay [7] was 32 µM (≈ 12.1 µg/mL); in [8], 62 µM (≈ 23.4 µg/mL); in [9], more than 125 µM; in assay [10] it was more than 125 µM.
For the molecule `NNC(=O)c1ccncc1` [ISONIAZID], the MIC was 0.5 µM (≈ 0.0686 µg/mL) in assay [1]; 1 µM (≈ 0.137 µg/mL) in assay [2]; more than 250 µM in assay [3]; more than 250 µM in [4]; more than 250 µM in [5]; 2 µM (≈ 0.274 µg/mL) in assay [6]. Moreover, the minimum inhibitory concentration (MIC) in [7] is 2 µM (≈ 0.274 µg/mL); in [8], 4 µM (≈ 0.549 µg/mL); in assay [9], more than 250 µM; in [10] it was more than 250 µM.
Turning to `Sc1nc2ccccc2o1`, the minimum inhibitory concentration (MIC) in assay [1] was 500 µM (≈ 75.6 µg/mL); in assay [2], 500 µM (≈ 75.6 µg/mL); in assay [3] it was 500 µM (≈ 75.6 µg/mL); in assay [4] it was 1000 µM (≈ 151 µg/mL); in [5] it was 1000 µM (≈ 151 µg/mL); in assay [6] it was 250 µM (≈ 37.8 µg/mL). For the same molecule, the minimum inhibitory concentration (MIC) came to 500 µM (≈ 75.6 µg/mL) in [7], 1000 µM (≈ 151 µg/mL) in [8], 250 µM (≈ 37.8 µg/mL) in [9] and 500 µM (≈ 75.6 µg/mL) in assay [10].
Take `Cc1cccc(CSc2nc3ccccc3o2)c1`: the MIC in assay [1] amounted to 250 µM (≈ 63.8 µg/mL); in assay [2] it was 500 µM (≈ 128 µg/mL); in [3], 125 µM (≈ 31.9 µg/mL); in assay [4] it was 125 µM (≈ 31.9 µg/mL); in assay [5] it was 500 µM (≈ 128 µg/mL); in [6] it was 125 µM (≈ 31.9 µg/mL). Also, the MIC was 125 µM (≈ 31.9 µg/mL) in [7], 250 µM (≈ 63.8 µg/mL) in assay [8], 62 µM (≈ 15.8 µg/mL) in assay [9] and 125 µM (≈ 31.9 µg/mL) in assay [10].
On to `COc1ccc(CSc2nc3ccccc3o2)cc1`, for which the MIC stood at 62 µM (≈ 16.8 µg/mL) in assay [1]; 125 µM (≈ 33.9 µg/mL) in [2]; 32 µM (≈ 8.68 µg/mL) in [3]; 32 µM (≈ 8.68 µg/mL) in assay [4]; 62 µM (≈ 16.8 µg/mL) in assay [5]; 32 µM (≈ 8.68 µg/mL) in [6]. For the same molecule, the MIC was 32 µM (≈ 8.68 µg/mL) in assay [7], 62 µM (≈ 16.8 µg/mL) in assay [8], 32 µM (≈ 8.68 µg/mL) in assay [9] and 62 µM (≈ 16.8 µg/mL) in assay [10].
